ChEMBL document CHEMBL3120055, “HPLC-based activity profiling for GABAA receptor modulators in Adenocarpus cincinnatus” (J Nat Prod, 2014)
Active and inactive are the calls of the source. The calls are words filed in the database; no cut-off is given here.

Assays:
Rattus norvegicus [1] = species: Rattus norvegicus; assay: Positive allosteric modulation of rat alpha1beta2gamma2S GABAA receptor expressed in Xenopus laevis oocytes assessed as potentiation of GABA-induced chloride current at 100 uM by two-microelectrode voltage clamp electrophysiology relative to control; assay type: cell-based
Rattus norvegicus [2] = species: Rattus norvegicus; assay: Positive allosteric modulation of rat alpha1beta2gamma2S GABAA receptor expressed in Xenopus laevis oocytes assessed as potentiation of GABA-induced chloride current at 1 uM by two-microelectrode voltage clamp electrophysiology relative to control; assay type: cell-based
Summary of the method: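 Rat α1β2γ2s cRNAs (1:1:10) injected into collagenase-defolliculated oocytes, kept at 18 °C in ND96 with penicillin-streptomycin, and recorded on days 1–5. Test agent applied by fast perfusion with GABA EC5–10 in 1% DMSO final. Enhancement = I(GABA+Comp)/IGABA − 1.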

Rattus norvegicus [3] = species: Rattus norvegicus; assay: Positive allosteric modulation of rat alpha1beta2gamma2S GABAA receptor expressed in Xenopus laevis oocytes assessed as potentiation of GABA-induced chloride current at 300 uM by two-microelectrode voltage clamp electrophysiology; assay type: cell-based
Summary of the method: (§1)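 Rat α1β2γ2s cRNAs (1:1:10) were injected into collagenase-treated Xenopus oocytes, which were kept at 18 °C in ND96 and recorded on days 1–5. Two-electrode clamp was held at −70 mV in bath containing 90 mM NaCl and 5 mM HEPES, pH 7.4. Compound at 0.1–300 μM was co-applied with GABA EC5–10 by fast perfusion, with 1% DMSO final. Enhancement is I(GABA+Comp)/IGABA − 1, given as mean ± SE from four oocytes across three batches.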

[4] = Positive allosteric modulation of rat alpha1beta2gamma2S GABAA receptor expressed in Xenopus laevis oocytes assessed as potentiation of GABA-induced chloride current by two-microelectrode voltage clamp electrophysiology; assay type: cell-based; summary of the method: as §1
Rattus norvegicus [5] = species: Rattus norvegicus; assay: Agonist activity at rat alpha1beta2gamma2S GABAA receptor expressed in Xenopus laevis oocytes assessed as direct activation of chloride current in absence of GABA at 0.1 to 30 uM by two-microelectrode voltage clamp electrophysiology
Rattus norvegicus [6] = species: Rattus norvegicus; assay: Positive allosteric modulation of rat alpha1beta2gamma2S GABAA receptor expressed in Xenopus laevis oocytes assessed as potentiation of GABA-induced chloride current by two-microelectrode voltage clamp electrophysiology relative to control; assay type: cell-based; summary of the method: as §1

Compound: O=C1c2ccc(O)cc2O[C@H](c2ccccc2)[C@H]1O
- %max (Rattus norvegicus [1]): 11.7%

Compound: CC(C)=CCc1cc2c(cc1O)OCC(c1ccc(O)cc1O)C2=O (stereo unspecified)
- %max (Rattus norvegicus [1]): 199%

Compound: Oc1ccc2c(c1)OC[C@H]1c3cc4c(cc3O[C@@H]21)OCO4
- %max (Rattus norvegicus [1]): 238%

Compound: CC(C)=CCc1c(O)ccc2c1O[C@H](c1ccc(O)cc1)[C@@H](O)C2=O
- %max (Rattus norvegicus [1]): 272%

Compound: CO/C(=C\c1ccccc1)C(=O)c1ccc(O)cc1O
- %max (Rattus norvegicus [1]): 228%

Compound: CN1C(=O)CN=C(c2ccccc2)c2cc(Cl)ccc21
- Activity (Rattus norvegicus [2]): 231%

Compound: CO[C@H](Cc1ccccc1)C(=O)c1ccc(O)cc1O
- %max (Rattus norvegicus [1]): 88.8%

Compound: Oc1ccc2c(c1)OC[C@H]1c3cc4ccoc4cc3O[C@@H]21
- %max (Rattus norvegicus [1]): 213%

Compound: CC(C)=CCc1cc2c(c(CC=C(C)C)c1O)O[C@H](c1ccc(O)cc1)[C@@H](O)C2=O
- %max (Rattus norvegicus [1]): 287%

Compound: CC(C)(O)CCc1cc2c(cc1O)O[C@H]1c3ccc(O)cc3OC[C@@H]21
- %max (Rattus norvegicus [1]): 489%
- Activity (Rattus norvegicus [3]): inactive
- EC50 [4]: 8.6 µM
- Activity (Rattus norvegicus [5]): inactive
- Emax (Rattus norvegicus [6]): 640%

Compound: CC(C)=CCc1c(O)ccc2c(=O)c(-c3ccc(O)cc3O)coc12
- %max (Rattus norvegicus [1]): 560%
- EC50 [4]: 2.8 µM
- Activity (Rattus norvegicus [5]): inactive
- Emax (Rattus norvegicus [6]): 553%

Compound: CC(C)=CCc1c(O)c(CCC(C)(C)O)cc2c1O[C@H](c1ccc(O)cc1)[C@@H](O)C2=O
- %max (Rattus norvegicus [1]): -26%

Compound: CC(C)=CCc1c(O)ccc2c(=O)c(-c3ccc(O)cc3)coc12
- %max (Rattus norvegicus [1]): 192%

Compound: CC(C)=CCc1c(O)ccc2c1OCC(c1ccc(O)cc1O)C2=O (stereo unspecified)
- %max (Rattus norvegicus [1]): 361%

Compound: CC1(C)C=Cc2cc3c(cc2O1)O[C@H]1c2ccc(O)cc2OC[C@@H]31 [ISONEORAUTENOL]
- %max (Rattus norvegicus [1]): 388%
- Activity (Rattus norvegicus [3]): inactive
- EC50 [4]: 40.7 µM
- Activity (Rattus norvegicus [5]): inactive
- Emax (Rattus norvegicus [6]): 771%

Compound: CC(C)=CCc1cc2c(cc1O)O[C@H]1c3ccc(O)c(O)c3OC[C@@H]21
- %max (Rattus norvegicus [1]): 454%
- Activity (Rattus norvegicus [3]): inactive
- EC50 [4]: 18.8 µM
- Activity (Rattus norvegicus [5]): inactive
- Emax (Rattus norvegicus [6]): 491%
